One data set concerns M. smegmatis ATCC607. The experiment in a line: MIC, broth dilution. It is filed as cell-based, Mycobacterium smegmatis. The settings on record: M. smegmatis ATCC607, broth dilution method.
In data set [1] the test system is non-replicating M. tuberculosis H37Rv (pFCA-luxAB). The experiment in a line: microbe, parasite or virus in culture. The conditions noted are these: Mycobacterium tuberculosis, read-out: MIC μg/mL (LORA). It counts as cell-based.
Data set [2] deals with T1, Mtb serine/threonine kinase PKnA (Mycobacterium tuberculosis, UniProt P9WI83).
T1 sequence (P9WI83 1-431): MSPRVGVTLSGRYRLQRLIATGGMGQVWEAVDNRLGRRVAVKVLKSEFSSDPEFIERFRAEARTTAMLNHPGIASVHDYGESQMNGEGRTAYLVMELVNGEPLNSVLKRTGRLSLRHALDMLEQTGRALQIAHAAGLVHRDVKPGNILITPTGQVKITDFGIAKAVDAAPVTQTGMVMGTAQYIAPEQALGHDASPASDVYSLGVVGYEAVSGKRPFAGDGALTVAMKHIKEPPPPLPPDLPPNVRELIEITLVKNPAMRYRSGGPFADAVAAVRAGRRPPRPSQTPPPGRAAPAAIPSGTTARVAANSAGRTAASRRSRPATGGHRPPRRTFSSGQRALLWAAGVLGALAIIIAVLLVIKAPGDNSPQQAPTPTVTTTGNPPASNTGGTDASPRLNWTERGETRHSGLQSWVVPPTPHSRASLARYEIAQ
The experiment in a line: Ser/Thr protein kinase assay. It is filed as biochemical, M. tuberculosis.

The subject of the next data set is M. tuberculosis. It counts as cell-based, Mycobacterium tuberculosis. The settings on record: for time to kill Mtb completely (100%): 2× MIC: capuramycin 24.0 μg/mL; for time to kill Mtb completely (100%) / time to kill 50% of Mtb: UT-01320 3.0 μg/mL; for time to kill 50% of Mtb: 2× MIC: rifampicin 0.4, INH 1.0 (so in the source).
The target in the next data set is E. coli RNA polymerase (Escherichia coli, UniProt P0A8T7+P0A8V2). Nature of the data set: RNA polymerase assay. It is filed as biochemical.
For data set [3], the target named is M. smegmatis RNA polymerase (Mycolicibacterium smegmatis, UniProt A0QS66+P60281). Nature of the data set: RNA polymerase assay. It is filed as biochemical.
Another data set concerns P. aeruginosa ATCC 27853. The experiment in a line: MIC, broth dilution. It is filed as cell-based. The conditions noted are these: Pseudomonas aeruginosa, ATCC27853. For orientation: Dilution methods test growth across graded concentrations, often in twofold steps.
A further data set can be described thus: Cytotoxicity assay. It is filed as cell-based. The conditions noted are these: monkey, Vero monkey kidney cells (ATCC CCL-81). Summed up: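 Vero kidney cells grown in 96-well plates in ATCC-formulated Eagle's Minimum Essential Medium and exposed to test compound. Each plate includes reference drugs of known toxicity as controls. Cytopathic effect is read by MTT assay after incubation, and IC50 is reported.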

The subject of data set [4] is HepG2 human hepatoblastoma cells. Nature of the data set: Cytotoxicity assay. It is filed as cell-based. The conditions noted are these: HepG2, read-out: IC50 μg/mL HepG2 cells.
The test system of a further data set is E. faecium ATCC 349. The experiment in a line: MIC, broth dilution. The conditions noted are these: Enterococcus faecium, ATCC349. It is filed as cell-based.
The target in data set [5] is bacterial RNA polymerases. The experiment in a line: RNA polymerase assays, enzyme not given. It counts as biochemical. The settings on record: read-out: IC50, bacterial RNA polymerases; abstract.
The next data set has as its system menaquinone biosynthesis. It counts as biochemical.
Another data set concerns the target T2, MurX (Mycobacterium tuberculosis, UniProt P9WMW7).
T2 sequence (P9WMW7 1-359): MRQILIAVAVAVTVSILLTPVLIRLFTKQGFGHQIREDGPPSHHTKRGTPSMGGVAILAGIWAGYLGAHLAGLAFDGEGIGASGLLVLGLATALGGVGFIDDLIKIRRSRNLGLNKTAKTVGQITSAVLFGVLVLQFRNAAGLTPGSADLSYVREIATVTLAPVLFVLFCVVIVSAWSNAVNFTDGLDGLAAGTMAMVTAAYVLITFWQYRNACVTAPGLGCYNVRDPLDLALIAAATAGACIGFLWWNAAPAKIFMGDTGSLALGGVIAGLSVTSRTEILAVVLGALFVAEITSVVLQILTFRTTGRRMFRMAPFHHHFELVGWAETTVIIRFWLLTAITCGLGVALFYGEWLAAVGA
The experiment in a line: MurX enzyme inhibitory assay. It counts as biochemical, M. tuberculosis.

For data set [6], the system named is electron transport systems. The experiment in a line: Inhibition of electron transport systems. It counts as cell-based.
A further data set addresses S. aureus RNA polymerase (Staphylococcus aureus, UniProt P47768+Q2G0N5). Nature of the data set: RNA polymerase assay. It is filed as biochemical.
The target in data set [7] is Mtb serine/threonine kinase PknB (Mycobacterium tuberculosis, UniProt P9WI81). The experiment in a line: Ser/Thr protein kinase assay. It is filed as biochemical, M. tuberculosis.
A further data set deals with E. coli ATCC 25019. The experiment in a line: MIC, broth dilution. It is filed as cell-based. The settings on record: Escherichia coli, ATCC25019.
The target in the next data set is DNA gyrase (Escherichia coli, UniProt P0AES4+P0AES6). Nature of the data set: DNA topoisomerase II - DNA supercoiling assay. It is filed as biochemical.
The next data set concerns M. tuberculosis H37Rv. Nature of the data set: MIC, microplate alamar blue assay. It counts as cell-based. The settings on record: Mycobacterium tuberculosis. (Resazurin is reduced to fluorescent resorufin, in cell work by metabolically active cells.)
The test system of another data set is Mtb. The experiment in a line: Micro dilution broth checkerboard. It is filed as cell-based, Mycobacterium tuberculosis.

Converted amounts (≈) assume the structure as drawn. Like-named read-outs stand apart in the source and are kept apart here. Some results are limits rather than exact numbers.

E. coli RNA polymerase, sequence (P0A8V2 whole entry): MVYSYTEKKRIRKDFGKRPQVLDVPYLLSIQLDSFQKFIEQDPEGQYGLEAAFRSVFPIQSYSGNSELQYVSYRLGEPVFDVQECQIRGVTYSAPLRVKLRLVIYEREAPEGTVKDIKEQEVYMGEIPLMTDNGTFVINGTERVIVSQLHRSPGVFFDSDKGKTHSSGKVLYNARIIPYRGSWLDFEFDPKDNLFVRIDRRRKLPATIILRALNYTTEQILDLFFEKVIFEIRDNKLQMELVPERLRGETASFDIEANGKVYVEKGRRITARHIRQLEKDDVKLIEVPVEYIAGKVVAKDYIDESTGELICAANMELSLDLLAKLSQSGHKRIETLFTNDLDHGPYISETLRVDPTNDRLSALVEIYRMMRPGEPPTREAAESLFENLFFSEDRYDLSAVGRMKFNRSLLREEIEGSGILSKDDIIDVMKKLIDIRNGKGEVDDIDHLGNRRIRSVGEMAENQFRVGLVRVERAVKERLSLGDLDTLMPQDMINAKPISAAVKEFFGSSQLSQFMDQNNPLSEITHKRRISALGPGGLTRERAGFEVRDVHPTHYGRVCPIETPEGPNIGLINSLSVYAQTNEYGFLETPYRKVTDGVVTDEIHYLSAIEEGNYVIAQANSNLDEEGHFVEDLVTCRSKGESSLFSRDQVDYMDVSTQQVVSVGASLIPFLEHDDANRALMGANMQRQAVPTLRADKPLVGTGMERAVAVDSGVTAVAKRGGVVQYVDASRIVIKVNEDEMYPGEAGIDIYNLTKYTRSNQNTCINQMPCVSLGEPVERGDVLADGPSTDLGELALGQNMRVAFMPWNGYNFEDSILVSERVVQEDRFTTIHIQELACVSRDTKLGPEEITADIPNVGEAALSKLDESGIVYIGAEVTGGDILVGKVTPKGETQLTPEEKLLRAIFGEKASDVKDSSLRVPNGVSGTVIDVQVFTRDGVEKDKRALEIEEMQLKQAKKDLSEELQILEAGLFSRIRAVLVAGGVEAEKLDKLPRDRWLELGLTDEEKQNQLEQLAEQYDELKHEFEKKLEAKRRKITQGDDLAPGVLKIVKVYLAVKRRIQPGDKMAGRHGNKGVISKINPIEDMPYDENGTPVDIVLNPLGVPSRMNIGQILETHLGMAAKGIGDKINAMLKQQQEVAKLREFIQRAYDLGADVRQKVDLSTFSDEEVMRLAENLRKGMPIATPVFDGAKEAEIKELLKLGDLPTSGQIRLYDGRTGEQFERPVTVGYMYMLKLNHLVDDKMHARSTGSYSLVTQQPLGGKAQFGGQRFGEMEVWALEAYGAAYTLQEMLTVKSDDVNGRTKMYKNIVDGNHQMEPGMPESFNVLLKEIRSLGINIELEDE
E. coli RNA polymerase, sequence (P0A8T7 whole entry): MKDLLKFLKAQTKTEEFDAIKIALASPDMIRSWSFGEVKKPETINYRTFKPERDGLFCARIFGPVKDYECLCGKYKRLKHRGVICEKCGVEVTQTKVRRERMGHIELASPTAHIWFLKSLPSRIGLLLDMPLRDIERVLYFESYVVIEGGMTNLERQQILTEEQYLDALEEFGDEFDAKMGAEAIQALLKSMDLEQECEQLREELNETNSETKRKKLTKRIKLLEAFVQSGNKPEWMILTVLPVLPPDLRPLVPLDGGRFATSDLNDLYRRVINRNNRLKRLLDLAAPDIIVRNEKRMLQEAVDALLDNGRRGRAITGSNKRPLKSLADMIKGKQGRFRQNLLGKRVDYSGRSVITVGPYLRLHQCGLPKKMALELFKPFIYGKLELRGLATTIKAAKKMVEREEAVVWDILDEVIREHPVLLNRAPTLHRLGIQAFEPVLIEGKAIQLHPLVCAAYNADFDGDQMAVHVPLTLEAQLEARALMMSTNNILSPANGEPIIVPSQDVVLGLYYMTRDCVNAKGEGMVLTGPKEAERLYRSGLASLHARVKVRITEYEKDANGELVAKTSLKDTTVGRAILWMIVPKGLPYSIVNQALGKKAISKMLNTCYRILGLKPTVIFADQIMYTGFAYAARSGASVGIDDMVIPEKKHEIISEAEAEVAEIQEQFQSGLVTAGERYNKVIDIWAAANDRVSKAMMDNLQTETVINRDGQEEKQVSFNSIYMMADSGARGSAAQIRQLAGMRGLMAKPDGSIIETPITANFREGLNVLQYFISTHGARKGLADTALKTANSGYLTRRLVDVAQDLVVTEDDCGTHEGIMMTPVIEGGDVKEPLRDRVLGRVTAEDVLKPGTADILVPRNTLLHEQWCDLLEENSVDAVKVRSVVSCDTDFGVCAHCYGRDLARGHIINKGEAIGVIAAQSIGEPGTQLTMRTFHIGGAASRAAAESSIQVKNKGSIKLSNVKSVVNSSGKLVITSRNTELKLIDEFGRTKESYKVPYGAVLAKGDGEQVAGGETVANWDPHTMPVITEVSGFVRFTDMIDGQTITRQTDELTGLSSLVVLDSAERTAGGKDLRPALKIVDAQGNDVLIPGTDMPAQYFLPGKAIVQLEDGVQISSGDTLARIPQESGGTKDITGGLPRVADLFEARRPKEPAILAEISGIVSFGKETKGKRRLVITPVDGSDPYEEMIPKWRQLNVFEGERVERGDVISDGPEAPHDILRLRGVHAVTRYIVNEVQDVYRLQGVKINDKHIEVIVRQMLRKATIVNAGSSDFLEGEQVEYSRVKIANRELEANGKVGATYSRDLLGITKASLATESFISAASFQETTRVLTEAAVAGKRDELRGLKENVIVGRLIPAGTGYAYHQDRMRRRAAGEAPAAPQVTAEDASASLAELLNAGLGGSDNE
E. coli RNA polymerase, sequence (P0A7Z4 whole entry partner): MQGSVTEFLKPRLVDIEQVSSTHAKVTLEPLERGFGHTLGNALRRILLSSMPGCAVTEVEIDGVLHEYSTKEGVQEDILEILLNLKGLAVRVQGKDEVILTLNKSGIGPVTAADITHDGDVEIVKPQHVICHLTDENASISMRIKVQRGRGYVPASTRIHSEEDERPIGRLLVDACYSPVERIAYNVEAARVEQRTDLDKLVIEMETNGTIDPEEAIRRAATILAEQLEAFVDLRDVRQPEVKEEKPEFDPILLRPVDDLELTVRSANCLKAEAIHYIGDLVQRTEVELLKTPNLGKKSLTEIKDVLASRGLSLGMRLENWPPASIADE
E. coli RNA polymerase, sequence (P0A800 whole entry partner): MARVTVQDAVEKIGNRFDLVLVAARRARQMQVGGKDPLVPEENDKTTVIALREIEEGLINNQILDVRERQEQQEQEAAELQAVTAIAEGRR
M. smegmatis RNA polymerase, sequence (P60281 whole entry, other chains not shown): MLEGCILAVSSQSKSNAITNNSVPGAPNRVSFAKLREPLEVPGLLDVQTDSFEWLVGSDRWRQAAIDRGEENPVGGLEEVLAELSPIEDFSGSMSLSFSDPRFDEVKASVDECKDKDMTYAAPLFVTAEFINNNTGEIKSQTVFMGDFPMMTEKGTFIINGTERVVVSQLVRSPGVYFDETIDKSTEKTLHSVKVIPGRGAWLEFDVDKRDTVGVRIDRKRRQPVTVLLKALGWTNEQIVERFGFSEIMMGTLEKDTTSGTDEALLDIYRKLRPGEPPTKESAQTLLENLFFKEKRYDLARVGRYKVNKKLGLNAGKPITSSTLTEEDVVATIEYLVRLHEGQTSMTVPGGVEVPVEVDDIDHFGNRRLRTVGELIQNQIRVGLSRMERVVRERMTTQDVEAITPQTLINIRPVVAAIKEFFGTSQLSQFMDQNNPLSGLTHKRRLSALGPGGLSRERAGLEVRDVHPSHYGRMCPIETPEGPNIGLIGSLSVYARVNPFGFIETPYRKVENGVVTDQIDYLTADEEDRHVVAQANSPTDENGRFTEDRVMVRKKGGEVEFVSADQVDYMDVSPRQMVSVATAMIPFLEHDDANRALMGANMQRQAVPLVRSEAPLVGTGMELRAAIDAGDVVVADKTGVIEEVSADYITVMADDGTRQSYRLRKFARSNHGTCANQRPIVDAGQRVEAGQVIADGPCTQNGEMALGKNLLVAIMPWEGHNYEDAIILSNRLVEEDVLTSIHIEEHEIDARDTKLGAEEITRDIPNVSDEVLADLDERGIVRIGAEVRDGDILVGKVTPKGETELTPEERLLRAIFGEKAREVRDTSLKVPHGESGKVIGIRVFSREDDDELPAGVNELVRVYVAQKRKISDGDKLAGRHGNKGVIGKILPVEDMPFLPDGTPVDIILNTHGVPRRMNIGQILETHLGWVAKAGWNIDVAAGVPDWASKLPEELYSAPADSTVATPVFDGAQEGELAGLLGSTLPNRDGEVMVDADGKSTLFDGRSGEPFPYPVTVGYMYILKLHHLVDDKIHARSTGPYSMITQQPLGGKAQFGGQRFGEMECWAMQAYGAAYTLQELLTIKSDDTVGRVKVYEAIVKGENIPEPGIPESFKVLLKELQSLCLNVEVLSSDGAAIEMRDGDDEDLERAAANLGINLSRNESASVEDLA
M. smegmatis RNA polymerase, sequence (A0QSL8 whole entry partner, other chains not shown): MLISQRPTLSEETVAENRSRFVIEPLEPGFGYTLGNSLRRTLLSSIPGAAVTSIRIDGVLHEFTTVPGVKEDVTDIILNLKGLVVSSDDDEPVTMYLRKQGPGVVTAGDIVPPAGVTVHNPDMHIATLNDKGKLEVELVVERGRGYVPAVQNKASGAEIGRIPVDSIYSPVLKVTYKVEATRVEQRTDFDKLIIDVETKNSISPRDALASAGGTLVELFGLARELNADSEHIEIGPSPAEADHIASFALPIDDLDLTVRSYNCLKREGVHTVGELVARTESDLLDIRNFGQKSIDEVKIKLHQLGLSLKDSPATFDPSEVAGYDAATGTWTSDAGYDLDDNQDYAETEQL
M. smegmatis RNA polymerase, sequence (A0QWT1 whole entry partner, other chains not shown): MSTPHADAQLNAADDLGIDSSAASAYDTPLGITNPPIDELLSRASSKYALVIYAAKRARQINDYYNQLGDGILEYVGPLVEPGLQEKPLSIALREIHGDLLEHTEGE

For `COC1C(C(OC2OC(C(=O)NC3CCCCNC3=O)=CC(O)C2O)C(N)=O)OC(n2ccc(=O)[nH]c2=O)C1OC` (stereo not drawn) [UT-01320 (3), 6-{Carbamoyl-[5-(2,4-dioxo-3,4-dihydro-2H-pyrimidin-1-yl)-3,4-dimethoxy-tetrahydro-furan-2-yl]-methoxy}-4,5-dihydroxy-5,6-dihydro-4H-pyran-2-carboxylic acid (2-oxo-azepan-3-yl)-amide], the “MIC” value with M. smegmatis ATCC607 is over 200 µg/mL; in data set [1], 2.58 µg/mL (≈ 4.42 µM); against P. aeruginosa ATCC 27853, over 200 µg/mL; against E. faecium ATCC 349, over 200 µg/mL; against E. coli ATCC 25019, over 200 µg/mL; in the data set on M. tuberculosis H37Rv, 1.5 µg/mL (≈ 2.57 µM). The “inhibition of Mtb serine/threonine kinase PKnA” value in [2] is reported as “did not inhibit”. In addition, in the data set on M. tuberculosis, the “time to kill Mtb completely (100%)” value was at most 5 days. In addition, the “time to kill 50% of Mtb” value in the data set with M. tuberculosis is at most 3 days. Besides, the “time to kill 100% of Mtb” value in the data set with M. tuberculosis (4× MIC: UT-01320 6.0 μg/mL) is on record as at most 3 days. The IC50 against E. coli RNA polymerase was 0.1 to 0.15 µM; in data set [3] it was 0.1 to 0.15 µM; in the data set “Cytotoxicity assay”, over 400 µg/mL; in [4] it was over 400 µg/mL; in [5], 0.1 to 0.15 µM; at MurX, over 100 µM. For the same molecule, the IC50 at S. aureus RNA polymerase was in the range of 0.1 to 0.15 µM. For the same molecule, in the data set on menaquinone biosynthesis, the “inhibition of menaquinone biosynthesis” value was “did not inhibit”. In addition, the results for the “MurX enzyme inhibitory activity” value at MurX and on MurX (listed as 3) were “did not interfere with MurX” and “did not exhibit MurX enzyme inhibitory activity even at high concentrations”, respectively. Further, in [6], the “inhibition of electron transport systems” value is “did not inhibit”. In [7], the “inhibition of Mtb serine/threonine kinase PknB” value was “did not inhibit”. The “inhibition of DNA gyrase” value on DNA gyrase is on record as “did not inhibit”.

For `CC[C@@H](CO)NCCN[C@@H](CC)CO` [Ethambutol (EMB), Ethambutol], the figures for the MIC (in data set [1]; with M. tuberculosis H37Rv (read-out: MIC μg/mL (MABA))) were over 100 µg/mL and 0.78 µg/mL (≈ 3.82 µM), respectively. In addition, the IC50 in [4] was over 400 µg/mL.

Regarding `NNC(=O)c1ccncc1` [Isoniazid (INH), Isoniazid], the figures for the MIC (in data set [1]; with M. tuberculosis H37Rv; in the data set on M. tuberculosis H37Rv (read-out: MIC μg/mL (MABA))) were over 100 µg/mL, 0.04 to 0.1 µg/mL (≈ 0.292 to 0.729 µM) and 0.04 to 0.1 µg/mL (≈ 0.292 to 0.729 µM), respectively. Moreover, in data set [4], the IC50 was over 400 µg/mL.

Take `COC1C(O)C(n2ccc(=O)[nH]c2=O)OC1C(OC1OC(C(=O)Nc2ccc(F)c(F)c2)=CC(O)C1O)C(N)=O` (stereo not drawn) [SQ 641 (2), 6-{Carbamoyl-[5-(2,4-dioxo-3,4-dihydro-2H-pyrimidin-1-yl)-4-hydroxy-3-methoxy-tetrahydro-furan-2-yl]-methoxy}-4,5-dihydroxy-5,6-dihydro-4H-pyran-2-carboxylic acid (3,4-difluoro-phenyl)-amide]: in data set [1], the MIC was over 100 µg/mL. Besides, the IC50 is over 400 µg/mL in data set [4] and 0.098 µM on MurX. The “MIC (μg/mL) CA and CB (concentration in combination)” value with Mtb (pair SQ 641 0.10 + UT-01320 0.08), in the data set on Mtb (pair SQ 641 0.10 + UT-01320 0.16), with Mtb (pair SQ 641 0.10 + UT-01320 0.32), in the data set on Mtb (pair SQ 641 0.10 + UT-01320 0.645) and in the data set on Mtb (pair SQ 641 0.10 + UT-01320 1.29) was 0.10 µg/mL each time.

On to `CO[C@H]1/C=C/O[C@@]2(C)Oc3c(C)c(O)c4c(O)c(c(/C=N/N5CCN(C)CC5)c(O)c4c3C2=O)NC(=O)/C(C)=C\C=C\[C@H](C)[C@H](O)[C@@H](C)[C@@H](O)[C@@H](C)[C@H](OC(C)=O)[C@@H]1C` [Rifampicin (RFP), Rifampicin], for which, in the data set with M. tuberculosis, the “time to kill 50% of Mtb” value is reported as “over 7 days”. Moreover, the values for the IC50 (against E. coli RNA polymerase; in data set [4]) were 0.12 µM and over 400 µg/mL, respectively. Also, the MIC with M. tuberculosis H37Rv and in the data set on M. tuberculosis H37Rv (read-out: MIC μg/mL (MABA)) was 0.2 µg/mL (≈ 0.243 µM) throughout.

As to `COC1C(O)C(n2ccc(=O)[nH]c2=O)OC1C(OC1OC(C(=O)NC2CCCCNC2=O)=CC(O)C1O)C(N)=O` (stereo not drawn) [Capuramycin (1), 6-{Carbamoyl-[5-(2,4-dioxo-3,4-dihydro-2H-pyrimidin-1-yl)-4-hydroxy-3-methoxy-tetrahydro-furan-2-yl]-methoxy}-4,5-dihydroxy-5,6-dihydro-4H-pyran-2-carboxylic acid (2-oxo-azepan-3-yl)-amide], the MIC in data set [1] is over 100 µg/mL. Also, in the data set with M. tuberculosis, the “time to kill Mtb completely (100%)” value came out at 2 days. Further, the “log10 CFU/mL reduction” value in the data set on M. tuberculosis (in 1 day, 24.0 μg/mL (2× MIC)) is at least 3.0 log10 CFU/mL. Also, the IC50 in [4] is over 400 µg/mL; against MurX it was 0.127 µM.

For the origin of these results see paper PMC4382465 (The Journal of antibiotics, 2014).
